Reference: ChEMBL document CHEMBL2346629, “Discovery and characterization of novel allosteric FAK inhibitors” (Eur J Med Chem, 2013)

Legend:
[1] = target: Myosin light chain kinase, smooth muscle (Homo sapiens, UniProt Q15746); experiment: Inhibition of MLCK (unknown origin) using [gamma-33P]ATP
Outline: (§1)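 Radiometric kinase profiling service covering 288 kinases (261 wild-type, 27 mutant). Inhibition was read as incorporation from [γ-³³P]ATP.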

[2] = target: Serine/threonine-protein kinase Chk2 (Homo sapiens, UniProt O96017); experiment: Inhibition of CHK2 (unknown origin) using [gamma-33P]ATP
Outline: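 Radiometric profiling across 288 kinases (261 wild-type, 27 mutant), run as an outsourced service. Inhibition read out as [gamma-33P]ATP incorporation into substrate.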

[3] = target: Mast/stem cell growth factor receptor Kit (Homo sapiens, UniProt P10721, D816V); experiment: Inhibition of c-Kit D816V mutant (unknown origin) using [gamma-33P]ATP; outline: as §1
[4] = target: Tyrosine-protein kinase Fyn (Homo sapiens, UniProt P06241); experiment: Inhibition of FYN (unknown origin) using [gamma-33P]ATP; outline: as §1
[5] = target: Mitogen-activated protein kinase kinase kinase 9 (Homo sapiens, UniProt P80192); experiment: Inhibition of MLK1 (unknown origin) using [gamma-33P]ATP; outline: as §1
[6] = target: Tyrosine-protein kinase Yes (Homo sapiens, UniProt P07947); experiment: Inhibition of YES (unknown origin) using [gamma-33P]ATP; outline: as §1
[7] = target: Tyrosine-protein kinase Fgr (Homo sapiens, UniProt P09769); experiment: Inhibition of FGR (unknown origin) using [gamma-33P]ATP
Outline: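 Reaction Biology HotSpot radiometric profiling panel of 288 kinases (261 wild-type, 27 mutant). Kinase activity was read out by incorporation of [γ-33P]ATP.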

[8] = target: Mitogen-activated protein kinase kinase kinase kinase 2 (Homo sapiens, UniProt Q12851); experiment: Inhibition of GCK (unknown origin) using [gamma-33P]ATP; outline: as §1
[9] = target: Mitogen-activated protein kinase kinase kinase kinase 4 (Homo sapiens, UniProt O95819); experiment: Inhibition of HGK (unknown origin) using [gamma-33P]ATP; outline: as §1
Focal adhesion kinase 1 [10] = target: T1, Focal adhesion kinase 1 (Homo sapiens, UniProt Q05397)
Focal adhesion kinase 1 [11] = target: T1, Focal adhesion kinase 1; experiment: Inhibition of human GST-tagged phosphorylated full length FAK incubated for 60 mins prior to 1000 uM of ATP addition by HTRF analysis
Focal adhesion kinase 1 [12] = target: T1, Focal adhesion kinase 1; experiment: Inhibition of human GST-tagged phosphorylated full length FAK incubated for 5 mins prior to 1000 uM of ATP addition by HTRF analysis
Focal adhesion kinase 1 [13] = target: T1, Focal adhesion kinase 1; experiment: Inhibition of human FLAG-tagged unphosphorylated full length FAK expressed in baculovirus expression system incubated for 5 mins prior to 0.5 uM ATP addition by AlphaScreen assay
Focal adhesion kinase 1 [14] = target: T1, Focal adhesion kinase 1; experiment: Inhibition of human GST-tagged phosphorylated full length FAK incubated for 5 mins prior to 0.5 uM of ATP addition by HTRF analysis
Focal adhesion kinase 1 [15] = target: T1, Focal adhesion kinase 1; experiment: Inhibition of human FLAG-tagged unphosphorylated full length FAK expressed in baculovirus expression system incubated for 5 mins prior to 1000 uM of ATP addition by AlphaScreen assay
Focal adhesion kinase 1 [16] = target: T1, Focal adhesion kinase 1; remark: listed apart in the source
Focal adhesion kinase 1 [17] = target: T1, Focal adhesion kinase 1; remark: listed apart in the source
[18] = Inhibition of PDGFRa D824V mutant (unknown origin) using [gamma-33P]ATP; set-up: species or system Homo sapiens
[19] = target: T2, Protein-tyrosine kinase 2-beta (Homo sapiens, UniProt Q14289); experiment: Inhibition of human 6His-tagged unphosphorylated PYK2 (1 to 967) using Poly-(GT)-biotin as substrate by AlphaScreen assay in presence of [gamma-33P]ATP
Focal adhesion kinase 1 [20] = target: T1, Focal adhesion kinase 1; remark: listed apart in the source
[21] = target: T2, Protein-tyrosine kinase 2-beta; experiment: Inhibition of human GST-tagged phosphorylated full length PYK2 (1 to 967) using Poly-(GT)-biotin as substrate by HTRF analysis in presence of [gamma-33P]ATP
Focal adhesion kinase 1 [22] = target: T1, Focal adhesion kinase 1; experiment: Inhibition of human FLAG-tagged unphosphorylated full length FAK expressed in baculovirus expression system incubated for 60 mins prior to 1000 uM of ATP addition by AlphaScreen assay
Focal adhesion kinase 1 [23] = target: T1, Focal adhesion kinase 1; experiment: Inhibition of human GST-tagged phosphorylated full length FAK incubated for 60 mins prior to 0.5 uM of ATP addition by HTRF analysis
Focal adhesion kinase 1 [24] = target: T1, Focal adhesion kinase 1; experiment: Inhibition of human FLAG-tagged unphosphorylated full length FAK expressed in baculovirus expression system incubated for 60 mins prior to 0.5 uM of ATP addition by AlphaScreen assay

T1 sequence (Q05397 whole entry): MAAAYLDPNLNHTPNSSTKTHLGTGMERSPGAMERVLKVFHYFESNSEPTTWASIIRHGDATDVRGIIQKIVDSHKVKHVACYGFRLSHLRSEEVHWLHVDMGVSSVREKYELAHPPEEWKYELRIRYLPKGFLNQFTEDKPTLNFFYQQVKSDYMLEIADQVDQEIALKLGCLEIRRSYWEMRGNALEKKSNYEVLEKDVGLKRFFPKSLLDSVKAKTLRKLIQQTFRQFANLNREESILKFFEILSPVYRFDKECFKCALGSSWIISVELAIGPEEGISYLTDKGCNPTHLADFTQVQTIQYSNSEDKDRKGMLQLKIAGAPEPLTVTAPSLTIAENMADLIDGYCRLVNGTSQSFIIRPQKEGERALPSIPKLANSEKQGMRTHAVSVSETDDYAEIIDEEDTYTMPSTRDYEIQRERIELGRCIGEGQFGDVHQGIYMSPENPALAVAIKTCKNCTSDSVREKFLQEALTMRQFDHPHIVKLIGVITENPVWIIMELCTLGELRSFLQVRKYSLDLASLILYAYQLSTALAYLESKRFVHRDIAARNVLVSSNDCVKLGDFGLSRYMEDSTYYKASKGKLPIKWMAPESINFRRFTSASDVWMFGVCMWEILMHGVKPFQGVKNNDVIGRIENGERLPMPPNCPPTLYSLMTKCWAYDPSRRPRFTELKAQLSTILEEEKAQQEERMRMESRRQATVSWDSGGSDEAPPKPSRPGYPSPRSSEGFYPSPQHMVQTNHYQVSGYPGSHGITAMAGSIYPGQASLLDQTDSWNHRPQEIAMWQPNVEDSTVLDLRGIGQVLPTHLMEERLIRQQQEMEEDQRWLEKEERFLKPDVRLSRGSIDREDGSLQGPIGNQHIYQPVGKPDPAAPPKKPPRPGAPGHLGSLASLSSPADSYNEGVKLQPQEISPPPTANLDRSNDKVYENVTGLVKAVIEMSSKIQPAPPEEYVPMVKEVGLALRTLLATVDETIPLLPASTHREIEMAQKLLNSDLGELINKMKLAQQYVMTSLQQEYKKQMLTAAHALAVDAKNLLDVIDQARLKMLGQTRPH
Sequence of Mitogen-activated protein kinase kinase kinase kinase 4 (O95819 whole entry): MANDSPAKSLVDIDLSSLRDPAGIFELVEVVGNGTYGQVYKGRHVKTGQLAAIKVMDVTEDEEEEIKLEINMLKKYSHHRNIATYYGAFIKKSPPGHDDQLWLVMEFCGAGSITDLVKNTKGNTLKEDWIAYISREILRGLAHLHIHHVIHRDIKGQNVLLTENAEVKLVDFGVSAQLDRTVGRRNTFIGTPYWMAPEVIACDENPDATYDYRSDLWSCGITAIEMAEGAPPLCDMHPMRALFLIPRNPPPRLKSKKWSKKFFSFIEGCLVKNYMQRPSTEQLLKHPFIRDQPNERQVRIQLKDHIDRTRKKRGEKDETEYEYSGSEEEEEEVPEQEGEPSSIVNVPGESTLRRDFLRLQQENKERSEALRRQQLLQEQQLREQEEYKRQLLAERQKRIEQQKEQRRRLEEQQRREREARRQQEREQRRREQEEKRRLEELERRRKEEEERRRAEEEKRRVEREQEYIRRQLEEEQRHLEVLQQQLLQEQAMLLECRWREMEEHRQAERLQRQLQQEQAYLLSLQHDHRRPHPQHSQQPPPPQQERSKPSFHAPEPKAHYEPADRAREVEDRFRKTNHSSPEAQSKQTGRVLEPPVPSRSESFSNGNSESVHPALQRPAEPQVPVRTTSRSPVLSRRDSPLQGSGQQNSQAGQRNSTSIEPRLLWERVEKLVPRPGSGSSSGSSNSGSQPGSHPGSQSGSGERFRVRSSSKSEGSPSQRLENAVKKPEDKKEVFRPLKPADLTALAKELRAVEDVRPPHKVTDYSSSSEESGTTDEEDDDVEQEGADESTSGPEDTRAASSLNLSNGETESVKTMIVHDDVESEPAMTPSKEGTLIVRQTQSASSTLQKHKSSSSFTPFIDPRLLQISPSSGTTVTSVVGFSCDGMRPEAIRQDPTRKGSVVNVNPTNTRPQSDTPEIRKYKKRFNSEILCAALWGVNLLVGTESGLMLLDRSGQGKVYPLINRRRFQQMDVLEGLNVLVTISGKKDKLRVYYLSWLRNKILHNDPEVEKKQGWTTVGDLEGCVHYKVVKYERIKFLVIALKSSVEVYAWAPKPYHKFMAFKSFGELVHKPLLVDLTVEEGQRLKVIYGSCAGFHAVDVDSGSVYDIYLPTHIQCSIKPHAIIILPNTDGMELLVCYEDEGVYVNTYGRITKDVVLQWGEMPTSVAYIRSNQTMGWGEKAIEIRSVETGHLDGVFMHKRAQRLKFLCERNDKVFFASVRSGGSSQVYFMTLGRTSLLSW
Sequence of Mitogen-activated protein kinase kinase kinase kinase 2 (Q12851 whole entry): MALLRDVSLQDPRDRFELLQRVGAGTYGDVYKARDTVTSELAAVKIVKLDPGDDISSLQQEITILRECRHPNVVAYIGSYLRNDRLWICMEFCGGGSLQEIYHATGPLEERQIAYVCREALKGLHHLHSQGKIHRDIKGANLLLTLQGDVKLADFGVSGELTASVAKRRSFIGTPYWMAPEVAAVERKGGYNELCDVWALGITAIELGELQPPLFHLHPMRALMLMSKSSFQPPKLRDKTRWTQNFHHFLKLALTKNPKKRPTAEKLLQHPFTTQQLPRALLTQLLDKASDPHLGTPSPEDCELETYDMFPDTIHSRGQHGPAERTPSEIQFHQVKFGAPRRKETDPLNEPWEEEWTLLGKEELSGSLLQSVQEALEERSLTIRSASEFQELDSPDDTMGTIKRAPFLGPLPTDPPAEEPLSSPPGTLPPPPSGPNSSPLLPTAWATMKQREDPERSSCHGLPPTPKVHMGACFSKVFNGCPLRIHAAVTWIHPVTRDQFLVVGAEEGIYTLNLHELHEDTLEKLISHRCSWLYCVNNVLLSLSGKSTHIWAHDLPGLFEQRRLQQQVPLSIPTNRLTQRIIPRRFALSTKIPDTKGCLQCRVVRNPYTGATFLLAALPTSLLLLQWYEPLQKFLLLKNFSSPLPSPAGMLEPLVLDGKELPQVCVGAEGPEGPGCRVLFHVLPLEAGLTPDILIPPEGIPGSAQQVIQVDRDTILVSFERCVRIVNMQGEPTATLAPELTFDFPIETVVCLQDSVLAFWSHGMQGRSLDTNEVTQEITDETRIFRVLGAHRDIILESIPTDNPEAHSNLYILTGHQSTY
Sequence of Tyrosine-protein kinase Fyn (P06241 whole entry): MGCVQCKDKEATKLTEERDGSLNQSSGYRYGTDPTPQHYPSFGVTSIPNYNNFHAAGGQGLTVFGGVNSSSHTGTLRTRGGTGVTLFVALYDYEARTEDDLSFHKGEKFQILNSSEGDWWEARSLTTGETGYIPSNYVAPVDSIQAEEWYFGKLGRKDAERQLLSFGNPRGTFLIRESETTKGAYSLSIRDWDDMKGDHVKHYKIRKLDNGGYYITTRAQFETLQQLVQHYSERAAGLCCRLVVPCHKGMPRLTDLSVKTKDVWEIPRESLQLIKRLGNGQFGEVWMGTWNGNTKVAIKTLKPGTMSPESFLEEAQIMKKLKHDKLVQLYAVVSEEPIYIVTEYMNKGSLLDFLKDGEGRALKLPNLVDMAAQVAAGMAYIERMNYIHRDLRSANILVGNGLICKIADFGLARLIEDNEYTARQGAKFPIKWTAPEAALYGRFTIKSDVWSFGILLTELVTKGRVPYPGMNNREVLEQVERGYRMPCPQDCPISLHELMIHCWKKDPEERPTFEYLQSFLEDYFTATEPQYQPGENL
Sequence of Tyrosine-protein kinase Fgr (P09769 whole entry): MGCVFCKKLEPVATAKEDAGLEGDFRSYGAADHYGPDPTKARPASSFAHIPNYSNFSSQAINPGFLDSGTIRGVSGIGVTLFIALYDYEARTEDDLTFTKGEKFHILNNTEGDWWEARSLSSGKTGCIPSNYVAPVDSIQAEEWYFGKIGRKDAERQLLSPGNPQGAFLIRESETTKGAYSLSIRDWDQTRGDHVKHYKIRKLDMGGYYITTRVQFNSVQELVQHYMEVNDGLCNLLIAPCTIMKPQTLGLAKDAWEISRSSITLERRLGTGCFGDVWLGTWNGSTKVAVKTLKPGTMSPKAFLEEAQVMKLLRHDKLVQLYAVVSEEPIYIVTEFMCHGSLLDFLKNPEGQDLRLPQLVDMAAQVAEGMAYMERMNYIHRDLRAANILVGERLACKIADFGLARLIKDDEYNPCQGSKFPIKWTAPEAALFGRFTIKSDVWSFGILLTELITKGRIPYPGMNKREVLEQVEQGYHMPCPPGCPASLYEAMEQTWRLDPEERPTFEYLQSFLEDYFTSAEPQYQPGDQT
Sequence of Serine/threonine-protein kinase Chk2 (O96017 whole entry): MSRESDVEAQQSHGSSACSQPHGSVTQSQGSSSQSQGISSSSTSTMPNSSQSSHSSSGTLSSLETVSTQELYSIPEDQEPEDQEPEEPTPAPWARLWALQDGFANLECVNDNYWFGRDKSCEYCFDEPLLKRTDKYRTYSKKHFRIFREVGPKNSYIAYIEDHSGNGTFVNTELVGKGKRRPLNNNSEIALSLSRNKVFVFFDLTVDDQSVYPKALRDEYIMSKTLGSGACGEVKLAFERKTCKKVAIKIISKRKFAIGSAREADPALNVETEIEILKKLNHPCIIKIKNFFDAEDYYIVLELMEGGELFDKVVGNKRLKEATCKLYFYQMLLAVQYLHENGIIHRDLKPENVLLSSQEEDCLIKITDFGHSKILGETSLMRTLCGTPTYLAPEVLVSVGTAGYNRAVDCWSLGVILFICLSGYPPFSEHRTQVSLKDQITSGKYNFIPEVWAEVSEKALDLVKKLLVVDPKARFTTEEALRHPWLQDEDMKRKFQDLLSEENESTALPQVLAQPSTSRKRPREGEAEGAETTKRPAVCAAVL

Row | IC50 [1] [µM] | IC50 [2] [µM] | IC50 [3] [µM] | IC50 [4] [µM] | IC50 [5] [µM] | IC50 [6] [µM] | IC50 [7] [µM] | IC50 [8] [µM] | IC50 [9] [µM] | SMILES | also measured
1 | 4 | 3.4 | 2.8 | 2.8 | 0.37 | 1.8 | 1.9 | 3 | 1.6 | CCc1ccc(-c2ccc3c(c2)-c2n[nH]cc2S(=O)(=O)N3C)cc1 | –
2 | > 10 | > 10 | > 10 | > 10 | > 10 | > 10 | > 10 | > 10 | > 10 | CCc1ccc(-c2ccc3c(c2)-c2c(cnn2CC)S(=O)(=O)N3C)cc1 | IC50 (Focal adhesion kinase 1 [10]): 1 µM; IC50 (Focal adhesion kinase 1 [11]): > 30 µM; IC50 (Focal adhesion kinase 1 [12]): > 30 µM; IC50 (Focal adhesion kinase 1 [13]): > 10 µM; IC50 (Focal adhesion kinase 1 [14]): > 30 µM; IC50 (Focal adhesion kinase 1 [15]): > 10 µM; IC50 (Focal adhesion kinase 1 [16]): 1.3 µM; IC50 (Focal adhesion kinase 1 [17]): 1.6 µM; IC50 [18]: > 10 µM; IC50 [19]: > 30 µM; IC50 (Focal adhesion kinase 1 [20]): 3 µM; IC50 [21]: > 30 µM; IC50 (Focal adhesion kinase 1 [22]): 3.2 µM; IC50 (Focal adhesion kinase 1 [23]): > 30 µM; IC50 (Focal adhesion kinase 1 [24]): 3.2 µM
